Consider 15 compounds from ChEMBL document CHEMBL1909618, “Non-steroidal dissociated glucocorticoid agonists: indoles as A-ring mimetics and function-regulating pharmacophores” (Bioorg Med Chem Lett, 2011).

For test [1], the target named is T1, Progesterone receptor (Homo sapiens, UniProt P06401).
T1 sequence (P06401 whole entry): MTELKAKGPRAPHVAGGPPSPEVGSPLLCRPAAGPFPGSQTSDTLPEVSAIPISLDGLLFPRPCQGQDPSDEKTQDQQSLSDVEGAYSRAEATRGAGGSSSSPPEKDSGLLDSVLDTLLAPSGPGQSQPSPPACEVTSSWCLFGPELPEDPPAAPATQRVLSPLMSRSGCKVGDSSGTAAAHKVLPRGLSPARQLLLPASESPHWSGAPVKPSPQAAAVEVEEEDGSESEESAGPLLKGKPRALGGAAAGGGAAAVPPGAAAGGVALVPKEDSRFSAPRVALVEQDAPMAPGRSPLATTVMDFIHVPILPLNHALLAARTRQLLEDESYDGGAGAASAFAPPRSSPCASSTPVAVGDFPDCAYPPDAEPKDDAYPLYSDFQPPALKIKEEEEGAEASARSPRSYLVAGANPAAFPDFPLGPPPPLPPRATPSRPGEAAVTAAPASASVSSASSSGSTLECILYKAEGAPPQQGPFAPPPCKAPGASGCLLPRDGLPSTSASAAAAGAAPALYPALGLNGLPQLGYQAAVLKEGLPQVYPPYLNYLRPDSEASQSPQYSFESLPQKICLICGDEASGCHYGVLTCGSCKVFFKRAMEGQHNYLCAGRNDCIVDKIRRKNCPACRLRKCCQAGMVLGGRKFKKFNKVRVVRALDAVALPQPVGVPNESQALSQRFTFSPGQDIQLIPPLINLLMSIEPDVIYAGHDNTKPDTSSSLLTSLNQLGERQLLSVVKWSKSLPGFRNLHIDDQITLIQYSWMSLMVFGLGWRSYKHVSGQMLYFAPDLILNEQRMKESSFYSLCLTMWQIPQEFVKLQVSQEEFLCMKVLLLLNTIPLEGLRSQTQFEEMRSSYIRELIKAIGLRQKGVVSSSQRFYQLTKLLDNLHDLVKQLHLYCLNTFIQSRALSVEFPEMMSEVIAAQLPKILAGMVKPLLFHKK
The experiment in a line: Displacement of tetramethylrhodamine-labeled RU-486 from human recombinant progesterone receptor expressed in baculovirus infected insect cells by fluorescence polarization assay. Put shortly: (§1)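 Fluorescence polarization competition assays with recombinant human receptors in lysates of baculovirus-infected insect cells. Reactions contained 1% DMSO and ran 1 h at room temperature.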

The target of test [2] is T2, Glucocorticoid receptor (Homo sapiens) (UniProt P04150).
T2 sequence (whole entry): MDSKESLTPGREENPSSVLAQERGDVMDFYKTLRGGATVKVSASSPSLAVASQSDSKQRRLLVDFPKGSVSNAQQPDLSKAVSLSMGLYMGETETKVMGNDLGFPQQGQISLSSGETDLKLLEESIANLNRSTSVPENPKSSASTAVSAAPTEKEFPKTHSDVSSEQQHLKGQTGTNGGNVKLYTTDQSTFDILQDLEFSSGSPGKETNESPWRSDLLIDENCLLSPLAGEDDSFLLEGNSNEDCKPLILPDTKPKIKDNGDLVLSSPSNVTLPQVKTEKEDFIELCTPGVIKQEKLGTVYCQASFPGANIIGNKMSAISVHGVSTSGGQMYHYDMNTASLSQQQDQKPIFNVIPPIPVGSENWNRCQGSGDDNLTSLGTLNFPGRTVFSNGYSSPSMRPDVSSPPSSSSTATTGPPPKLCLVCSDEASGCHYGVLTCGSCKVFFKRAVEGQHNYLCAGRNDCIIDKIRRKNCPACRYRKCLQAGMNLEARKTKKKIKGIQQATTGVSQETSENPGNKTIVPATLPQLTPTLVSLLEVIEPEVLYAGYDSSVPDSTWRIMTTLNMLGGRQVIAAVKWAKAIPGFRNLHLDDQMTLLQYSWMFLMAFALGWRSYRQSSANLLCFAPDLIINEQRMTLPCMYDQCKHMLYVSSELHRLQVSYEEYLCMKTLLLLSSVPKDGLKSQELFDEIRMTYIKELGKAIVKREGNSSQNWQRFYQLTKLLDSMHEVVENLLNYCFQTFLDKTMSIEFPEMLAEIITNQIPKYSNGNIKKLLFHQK
In words: Agonist activity at glucocorticoid receptor in HFF assessed as inhibition of IL1-induced IL-6 production after 18 to 24 hrs relative to Dexamethasone. The test is classed as functional. Put shortly:
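Human foreskin fibroblasts stimulated with IL-1 (1 ng/mL) in the presence of test compound, incubated at 37 °C for 18–24 h. IL-6 in the culture medium was quantified by electrochemiluminescence, DELFIA or ELISA. IC50 and % maximal efficacy were reported.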

The target of test [3] is T3, Glucocorticoid receptor (Homo sapiens, UniProt P04150).
T3 sequence (P04150 whole entry): T2 sequence (whole entry)
The experiment in a line: Transactivation activity of glucocorticoid receptor in HFF assessed as induction of aromatase activity by measuring beta-estradiol activity after 18 to 24 hrs by ELISA.

In test [4] the target is T2, Glucocorticoid receptor (Homo sapiens). In words: Transactivation activity of glucocorticoid receptor in HFF assessed as induction of aromatase activity by measuring beta-estradiol activity after 18 to 24 hrs by ELISA relative to Dexamethasone. Background: An ELISA detects its analyte on a solid surface through an enzyme-linked reagent.
The target of test [5] is T3, Glucocorticoid receptor. In words: Displacement of tetramethylrhodamine-labeled Dexamethasone from human recombinant glucocorticoid receptor expressed in baculovirus infected insect cells by fluorescence polarization assay. On the technique in general: In fluorescence polarisation assays a small probe gives low polarisation when free and higher when bound to something large.

Test [6] deals with T4, Mineralocorticoid receptor (Homo sapiens, UniProt P08235).
T4 sequence (P08235 whole entry): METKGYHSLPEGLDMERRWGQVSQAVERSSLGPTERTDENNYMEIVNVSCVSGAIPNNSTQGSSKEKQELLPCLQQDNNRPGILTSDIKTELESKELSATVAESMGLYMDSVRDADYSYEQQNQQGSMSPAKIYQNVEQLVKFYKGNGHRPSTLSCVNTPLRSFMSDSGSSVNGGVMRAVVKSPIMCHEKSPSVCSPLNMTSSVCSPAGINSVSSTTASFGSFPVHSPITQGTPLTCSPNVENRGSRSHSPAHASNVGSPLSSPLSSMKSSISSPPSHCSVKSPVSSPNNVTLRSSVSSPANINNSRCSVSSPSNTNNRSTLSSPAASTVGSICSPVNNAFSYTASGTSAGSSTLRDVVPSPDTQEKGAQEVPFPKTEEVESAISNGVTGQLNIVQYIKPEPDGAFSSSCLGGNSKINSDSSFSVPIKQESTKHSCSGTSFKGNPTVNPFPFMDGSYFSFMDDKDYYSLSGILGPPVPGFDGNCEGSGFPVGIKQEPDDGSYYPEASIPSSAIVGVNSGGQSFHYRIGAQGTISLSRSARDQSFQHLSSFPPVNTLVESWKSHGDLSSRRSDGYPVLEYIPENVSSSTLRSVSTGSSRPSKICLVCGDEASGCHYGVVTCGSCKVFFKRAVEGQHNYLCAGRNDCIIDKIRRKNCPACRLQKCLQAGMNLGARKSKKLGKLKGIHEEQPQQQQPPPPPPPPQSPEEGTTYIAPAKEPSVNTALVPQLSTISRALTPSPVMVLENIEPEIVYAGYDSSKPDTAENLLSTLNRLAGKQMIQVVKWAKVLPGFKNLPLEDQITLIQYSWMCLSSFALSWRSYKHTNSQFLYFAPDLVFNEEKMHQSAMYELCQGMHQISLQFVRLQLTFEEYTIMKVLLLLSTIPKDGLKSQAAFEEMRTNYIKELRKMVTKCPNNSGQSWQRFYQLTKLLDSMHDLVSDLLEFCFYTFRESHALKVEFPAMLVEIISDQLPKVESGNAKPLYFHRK
In words: Displacement of tetramethylrhodamine-labeled Dexamethasone from human recombinant mineralocorticoid receptor expressed in baculovirus infected insect cells by fluorescence polarization assay. The essentials: as §1

In test [7] the target is T3, Glucocorticoid receptor. In words: Agonist activity at glucocorticoid receptor in HFF assessed as inhibition of IL1-induced IL-6 production after 18 to 24 hrs. The test is classed as functional.

As usually defined, the IC50 is the concentration that gives 50% inhibition. On to `C[C@@H]1C[C@H]2[C@@H]3CCC4=CC(=O)C=C[C@]4(C)[C@@]3(F)[C@@H](O)C[C@]2(C)[C@@]1(O)C(=O)CO` [DEXAMETHASONE], for which, in test [1], the concentration for half-maximal inhibition (IC50) was over 2 µM.

The EC50 is the concentration giving half of the maximal effect. As to `COc1ccc(F)cc1C(C)(C)CC(O)(Cc1cc2c(C(F)(F)F)cccc2[nH]1)C(F)(F)F` (racemic), the Efficacy in test [2] amounted to 70%; in test [4], 30%. In addition, the EC50 result in test [3] is on record as “Not Active”. The half-inhibitory concentration (IC50) in test [5] was 0.16 µM; in test [1], over 2 µM; in test [6], over 2 µM; in test [7], 0.29 µM.

For `COc1ccc(F)cc1C(C)(C)CC(O)(Cc1cc2cc(C)ccc2[nH]1)C(F)(F)F` (racemic), the Efficacy in test [2] was 86%; in test [4], 104%. For the same compound, in test [3] (read-out: EC50), the half-maximal effective concentration (EC50) stood at 0.23 µM. Besides, the half-maximal inhibitory concentration (IC50) in test [5] worked out at 0.066 µM; in test [1], 1.8 µM; in test [6], 1.25 µM; in test [7], 0.113 µM.

As for `COc1ccc(F)cc1C(C)(C)CC(O)(Cc1cc2cc(F)ccc2[nH]1)C(F)(F)F` (racemic), the Efficacy in test [2] came to 84%; in test [4] it was 98%. Moreover, the EC50 in test [3] (read-out: EC50) was 0.094 µM. For the same compound, the 50% inhibitory concentration (IC50) was 0.024 µM in test [5], 0.405 µM in test [1], 0.405 µM in test [6] and 0.078 µM in test [7].

Regarding `COc1ccc(F)cc1C(C)(C)CC(O)(Cc1cc2cccc(C)c2[nH]1)C(F)(F)F` (racemic), the Efficacy in test [2] and in test [4] was 26% in each case. Besides, the EC50 in test [3] (read-out: EC50) is over 2 µM. The IC50 in test [5] was 0.056 µM; in test [1] it was 1.45 µM; in test [6] it was 1.03 µM; in test [7] it was over 2 µM.

Consider `COc1ccc(F)cc1C(C)(C)CC(O)(Cc1cc2cccc(F)c2[nH]1)C(F)(F)F` (racemic), for which the Efficacy was 75% in test [2] and 89% in test [4]. Moreover, the EC50 in test [3] (read-out: EC50) amounted to 0.473 µM. Further, the IC50 in test [5] came out at 0.015 µM; in test [1], 0.93 µM; in test [6], 0.435 µM; in test [7] it was 0.036 µM.

On to `COc1ccc(F)cc1C(C)(C)C[C@](O)(Cc1cc2ccccc2[nH]1)C(F)(F)F`, for which the Efficacy in test [2] and in test [4] was 20% in each case. Also, the EC50 in test [3] (read-out: EC50) was over 2 µM. The IC50 in test [5] is over 2 µM; in test [1], 1.2 µM; in test [6], 1.1 µM; in test [7] it was over 2 µM.

As for `CC(C)(CC(O)(Cc1cc2ccccc2[nH]1)C(F)(F)F)c1cccc2c1OCC2` (racemic), the Efficacy in test [2] is 83%; in test [4], 103%. For the same compound, the half-maximal effective concentration (EC50) in test [3] (read-out: EC50) came to 0.311 µM. Also, the IC50 in test [5] worked out at 0.019 µM; in test [1], 0.225 µM; in test [6] it was 0.4 µM; in test [7], 0.01 µM.

As to `COc1ccc(F)cc1C(C)(C)CC(O)(Cc1cc2cccc(C(F)(F)F)c2[nH]1)C(F)(F)F` (racemic), in test [3] (read-out: EC50), the EC50 was over 2 µM. For the same compound, the IC50 in test [5] is 0.12 µM; in test [1], 1.75 µM; in test [6], 1.65 µM; in test [7] it was over 2 µM.

`CC(C)(CC(O)(Cc1cc2ccccc2[nH]1)C(F)(F)F)c1cc(Br)cc2c1OCC2` (racemic): the Efficacy turned out to be 88% in test [2] and 99% in test [4]. In test [3] (read-out: EC50), the EC50 was 0.045 µM. In addition, the IC50 in test [5] was 0.032 µM; in test [1] it was 0.415 µM; in test [6], 0.585 µM; in test [7] it was 0.016 µM.

In the case of `COc1ccc(F)cc1C(C)(C)CC(O)(Cc1cc2c(C)cccc2[nH]1)C(F)(F)F` (racemic), the Efficacy was determined as 91% in test [2] and 110% in test [4]. Moreover, the EC50 in test [3] (read-out: EC50) amounted to 0.009 µM. In addition, the IC50 in test [5] stood at 0.03 µM; in test [1], 0.35 µM; in test [6] it was 0.415 µM; in test [7] it was 0.006 µM.

`Cc1cc2c(c(C(C)(C)CC(O)(Cc3cc4ccccc4[nH]3)C(F)(F)F)c1)OCC2` (racemic): the Efficacy in test [2] amounted to 95%; in test [4], 105%. Moreover, in test [3] (read-out: EC50), the concentration giving a half-maximal response (EC50) was 0.016 µM. The IC50 in test [5] is 0.01 µM; in test [1] it was 0.145 µM; in test [6] it was 0.24 µM; in test [7], 0.007 µM.

Regarding `CC(C)(C[C@](O)(Cc1cc2ccc(C#N)cc2[nH]1)C(F)(F)F)c1cc(S(C)(=O)=O)cc2c1OCC2`, the 50% inhibitory concentration (IC50) in test [5] came to 0.405 µM; in test [1], 1.4 µM; in test [6], 0.405 µM.

As to `COc1ccc(F)cc1C(C)(C)CC(O)(Cc1cc2cccc(C#N)c2[nH]1)C(F)(F)F` (racemic), in test [2], the Efficacy is 30%. Also, the EC50 in test [3] (read-out: EC50) was over 2 µM. Moreover, the IC50 in test [5] was 0.027 µM; in test [1], over 2 µM; in test [6], 1.42 µM; in test [7] it was over 2 µM.

In the case of `COc1ccc(F)cc1C(C)(C)CC(O)(Cc1cc2ccc(C(F)(F)F)cc2[nH]1)C(F)(F)F` (racemic), the EC50 in test [3] (read-out: EC50) is over 2 µM. Further, the IC50 in test [5] is 0.077 µM; in test [1], 1.6 µM; in test [6], 0.91 µM; in test [7], over 2 µM.
